Source: ChEMBL document CHEMBL3046326, “Screening of dialkoxybenzenes and disubstituted cyclopentene derivatives against the cabbage looper, Trichoplusia ni, for the discovery of new feeding and oviposition deterrents” (J Agric Food Chem, 2007)

What was measured:
Trichoplusia ni [1] = test: Oviposition deterrent activity against adult female Trichoplusia ni (cabbage looper) moths introduced along with male moths into oviposition cage containing compound pretreated cabbage leaves assessed as eggs laying on the leaf disks at 0.25% after 48 hr by oviposition choice bioassay; format: functional
Procedure, shortened: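 Choice test with moths from larvae reared on normal diet from neonate to pupation. Pupae were sexed and held separately until emergence. Cabbage leaves were treated with test substance at 0.25% or left as control, and eggs per leaf were counted after 48 h. ODI = [(C − T)/(C + T)] × 100 from egg numbers on control and treated leaves.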

Trichoplusia ni [2] = test: Feeding deterrent activity against freshly molted third-instar larval stage of Trichoplusia ni (cabbage looper) after 3 to 5 hr by leaf disk choice bioassay; format: functional, organism-based
Procedure, shortened: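 Choice test: freshly molted third instar larvae, starved 4–5 h, offered two leaf disks, one painted on each side with 10 µL test solution and one with carrier solvent only. Twenty-five larvae per treatment. Ended when ~50% of the control disk was eaten (normally 3–5 h). Consumed areas measured. DC50 derived by linear regression of at least four concentrations (3.12–25 µg/cm²).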

Trichoplusia ni [3] = test: Toxicity against third-instar larval stage of Trichoplusia ni (cabbage looper) assessed as mortality at 0.25% measured after 24 hr by contact toxicity bioassay; format: functional
Procedure, shortened: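 Third-instar larvae were sprayed directly with test solution at 0.25% in filter-paper-lined Petri dishes. They were then moved to dishes holding a small piece of artificial diet. Mortality was scored 24 h after spraying. The test applied only to compounds giving >50% feeding deterrence at 50 µg/cm².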

Trichoplusia ni [4] = test: Feeding deterrent activity against freshly molted third-instar larval stage of Trichoplusia ni (cabbage looper), Trichoplusia ni at 50 ug/cm'2 after 3 to 5 hr by leaf disk choice bioassay; format: functional
Procedure, shortened: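 Leaf disk choice with freshly molted third instar larvae starved 4–5 h. One disk was painted on each side with 10 µL solution giving 50 µg/cm², the other with carrier solvent. Twenty-five larvae per treatment, stopped at ~50% control disk consumption (3–5 h). Deterrence = [(C − T)/(C + T)] × 100 from consumed areas; mean ± SE, Tukey's test p < 0.05.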

Compound | Activity (Trichoplusia ni [1]) [%] | DC50 (Trichoplusia ni [2]) [microg/cm2] | mortality (Trichoplusia ni [3]) [%] | Activity (Trichoplusia ni [4]) [%]
CCCOc1ccccc1OCCC(C)C | 29.4 | 32.5 | 10 | 66.9
CCCCCCCCCO[C@H]1C=CC[C@H]1CCOCCC(C)C (racemic) | – | – | – | 22
CCCCCCCCCO[C@H]1C=CC[C@H]1CCO (racemic) | – | – | – | 45.2
CCCCO[C@H]1C=CC[C@H]1CCO (racemic) | – | – | – | 41.6
OCC[C@@H]1CC=C[C@@H]1O (racemic) | – | – | – | 36.6
CCCOCC[C@@H]1CC=C[C@@H]1OCCC (racemic) | 41.8 | 32.6 | 37.5 | 66.7
CCCCOCC[C@@H]1CC=C[C@@H]1OCCCC (racemic) | 29.5 | 29.2 | 30 | 76
CC(C)CCOCC[C@@H]1CC=C[C@@H]1OCCC(C)C (racemic) | 47 | 34.4 | 44.8 | 58.6
COCC[C@@H]1CC=C[C@@H]1OC (racemic) | – | – | – | -17.6
CCOCC[C@@H]1CC=C[C@@H]1OCC (racemic) | – | – | – | -17.8
C=CCOc1ccccc1OCC=C [1,2-DIALLYLOXYBENZENE] | 15 | 22.4 | 20 | 70.4
CCCCOc1ccccc1OCCCC [1,2-DIBUTOXYBENZENE] | 19.6 | 43.8 | 10 | 56.4
CCOc1ccccc1OCC [1,2-DIETHOXYBENZENE] | – | – | – | -2.1
CC(C)CCOc1ccccc1OCCC(C)C [1,2-DIISOPENTOXYBENZENE] | 11.5 | 19.6 | 40 | 69.9
COc1ccccc1OC [1,2-DIMETHOXYBENZENE] | – | – | – | 26
CCCOc1ccccc1OCCC [1,2-DIPROPOXYBENZENE] | – | – | – | 26.2
CCOc1cccc(OCC)c1 [1,3-DIETHOXYBENZENE] | 3.4 | 28.7 | 36.7 | 89.4
CC(C)CCOc1cccc(OCCC(C)C)c1 [1,3-DIISOPENTOXYBENZENE] | – | – | – | -12.2
COc1cccc(OC)c1 [1,3-DIMETHOXYBENZENE] | – | – | – | 20.4
CCCOc1cccc(OCCC)c1 [1,3-DIPROPOXYBENZENE] | 33 | 26.8 | 76.7 | 96.9
C=CCOc1ccc(OCC=C)cc1 [1,4-DIALLYLOXYBENZENE] | 14.1 | 23.9 | 16 | 96.9

Compound | Activity (Trichoplusia ni [1]) [%] | DC50 (Trichoplusia ni [2]) [microg/cm2] | mortality (Trichoplusia ni [3]) [%] | Activity (Trichoplusia ni [4]) [%]
CC(C)CCOc1ccc(OCCC(C)C)cc1 [1,4-DIISOPENTOXYBENZENE] | – | – | – | 44
COc1ccc(OC)cc1 [1,4-DIMETHOXYBENZENE] | – | – | – | 9.9
CCCOc1ccc(OCCC)cc1 [1,4-DIPROPOXYBENZENE] | 11.8 | 20.3 | 22.6 | 96
C=CCOc1ccccc1OCCCC [1-allyloxy-2-butoxybenzene] | 66.7 | 30 | 23.3 | 67.8
C=CCOc1ccccc1OCC [1-allyloxy-2-ethoxybenzene] | 66.7 | 30 | 23.3 | 67.8
C=CCOc1ccccc1OC [1-allyloxy-2-methoxybenzene] | 66.7 | 30 | 23.3 | 67.8
C=CCOc1ccccc1OCCCCC [1-allyloxy-2-pentoxybenzene] | 66.7 | 30 | 23.3 | 67.8
C=CCOc1ccccc1OCCC [1-allyloxy-2-propoxybenzene] | 66.7 | 30 | 23.3 | 67.8
C=CCOc1ccc(OCCCC)cc1 [1-allyloxy-4-butoxybenzene] | 16.8 | 22.6 | 10 | 84
C=CCOc1ccc(OCC)cc1 [1-allyloxy-4-ethoxybenzene] | 5.4 | 27.9 | 10 | 82.4
C=CCOc1ccc(OCCC(C)C)cc1 [1-allyloxy-4-isopentoxybenzene] | 18.8 | 15.7 | 7 | 75.1
C=CCOc1ccc(OC)cc1 [1-allyloxy-4-methoxybenzene] | 5.4 | 27.9 | 10 | 82.4
C=CCOc1ccc(OCCC)cc1 [1-allyloxy-4-propoxybenzene] | 5.4 | 27.9 | 10 | 82.4
CCCCCOc1ccccc1OCCCC [1-butoxy-2-pentoxybenzene] | 28.7 | 16.8 | 6.7 | 98
CCCCOc1cccc(OCC)c1 [1-butyloxy-3-ethoxybenzene] | 25.9 | 14.4 | 30 | 84.1
CCCCOc1cccc(OC)c1 [1-butyloxy-3-methoxybenzene] | 25.9 | 14.4 | 30 | 84.1
CCCCCOc1cccc(OCCCC)c1 [1-butyloxy-3-pentoxybenzene] | 25.9 | 14.4 | 30 | 84.1
CCCCOc1cccc(OCCC)c1 [1-butyloxy-3-propoxybenzene] | 25.9 | 14.4 | 30 | 84.1
CCCCOc1ccc(OCC)cc1 [1-butyloxy-4-ethoxybenzene] | 50.1 | 14.5 | 58.1 | 83.4
CCCCOc1ccc(OC)cc1 [1-butyloxy-4-methoxybenzene] | 50.1 | 14.5 | 58.1 | 83.4
CCCCCOc1ccc(OCCCC)cc1 [1-butyloxy-4-pentoxybenzene] | 50.1 | 14.5 | 58.1 | 83.4

Compound | Activity (Trichoplusia ni [1]) [%] | DC50 (Trichoplusia ni [2]) [microg/cm2] | mortality (Trichoplusia ni [3]) [%] | Activity (Trichoplusia ni [4]) [%]
CCCCOc1ccc(OCCC)cc1 [1-butyloxy-4-propoxybenzene] | 50.1 | 14.5 | 58.1 | 83.4
CCCCOc1ccccc1OCC [1-ethoxy-2-butoxybenzene] | 28.7 | 24.1 | 6.7 | 71
CCCCCOc1ccccc1OCC [1-ethoxy-2-pentoxybenzene] | 28.7 | 24.1 | 6.7 | 71
C=CCOc1ccccc1O [1-hydroxy-2-allyloxybenzene] | – | – | – | 31.1
CCCCOc1ccccc1O [1-hydroxy-2-butoxybenzene] | – | – | – | 12
CCOc1ccccc1O [1-hydroxy-2-ethoxybenzene] | – | – | – | -5.3
CCCOc1ccccc1O [1-hydroxy-2-propoxybenzene] | – | – | – | -12
CCOc1cccc(O)c1 [1-hydroxy-3-ethoxybenzene] | – | – | – | -18.7
CC(C)CCOc1cccc(O)c1 [1-hydroxy-3-isopentoxybenzene] | – | – | – | -5.8
COc1cccc(O)c1 [1-hydroxy-3-methoxybenzene] | – | – | – | 44.7
CCCOc1cccc(O)c1 [1-hydroxy-3-propoxybenzene] | – | – | – | 4
CCOc1ccc(O)cc1 [1-hydroxy-4-ethoxybenzene] | – | – | – | 29.8
CC(C)CCOc1ccc(O)cc1 [1-hydroxy-4-isopentoxybenzene] | – | – | – | 29.5
CCCOc1ccc(O)cc1 [1-hydroxy-4-propoxybenzene] | – | – | – | -28
CCCCOc1ccccc1OC [1-methoxy-2-butoxybenzene] | – | – | – | 23.5
CCOc1ccccc1OC [1-methoxy-2-ethoxybenzene] | – | – | – | 23.5
CCCCCOc1ccccc1OC [1-methoxy-2-pentoxybenzene] | – | – | – | 23.5
CCCOc1ccccc1OC [1-methoxy-2-propoxybenzene] | – | – | – | 23.5
COc1ccccc1O [GUAIACOL] | – | – | – | -7.5
COc1ccc(O)cc1 [MEQUINOL] | – | – | – | -26.5
